Measurements published in ChEMBL document CHEMBL2311431, “Synthesis and biological evaluation of some 5-arylidene-2-(1,3-thiazol-2-ylimino)-1,3-thiazolidin-4-ones as dual anti-inflammatory/antimicrobial agents” (Bioorg Med Chem, 2013).
Values after ≈ are worked out from the molar mass of the structure shown.

Test system: Micrococcus flavus
Assay: Antibacterial activity against Micrococcus flavus ATCC 10240 after 24 hr by microdilution test
Type: functional
Details: ATCC 10240, 24 h
How it was run: (§1)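 Broth microdilution in LB medium, about 1.0×10^4 cfu per well; compounds from 1 mg/ml stocks in 5% DMSO. Incubated 24 h. MIC is the lowest concentration with no visible growth under a binocular microscope. Run in duplicate, repeated three times.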

SMILES	MIC
O=C1N/C(=N\c2nccs2)S/C1=C\c1cccc(F)c1	65.4 µM (≈ 20 µg/mL)
O=C1N/C(=N\c2nccs2)S/C1=C\c1ccc(F)cc1	65.4 µM (≈ 20 µg/mL)

Test system: Talaromyces funiculosus
Assay: Antifungal activity against Penicillium funiculosum ATCC 36839 after 72 hrs by serial dilution technique
Type: functional
Details: ATCC 36839, 72 h
How it was run: (§2)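 Serial dilution in malt broth; compounds from 1 mg/ml stocks in 5% DMSO; 72 h at 28 °C. MIC is the lowest concentration with no visible growth under a binocular microscope. Run in duplicate, repeated three times.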

SMILES	MIC
O=C1N/C(=N\c2nccs2)S/C1=C\c1cccc(F)c1	32.7 µM (≈ 9.99 µg/mL)
O=C1N/C(=N\c2nccs2)S/C1=C\c1ccc(F)cc1	32.7 µM (≈ 9.99 µg/mL)

Molecular target: not listed separately
Assay: (§3) Inhibition of soybean lipoxygenase assessed as inhibition of sodium linolate conversion to 13-hydroperoxylinoleic acid after 4 mins by spectrophotometry
Design: species or system Glycine max
Details: read-out: IC50

SMILES	IC50
O=C1N/C(=N\c2nccs2)S/C1=C\c1cccc(F)c1	90 µM
O=C1N/C(=N\c2nccs2)S/C1=C\c1ccc(F)cc1	> 150 µM

Test system: Glycine max
Assay: as §3
Details: not given

SMILES	inhibition
O=C1N/C(=N\c2nccs2)S/C1=C\c1cccc(F)c1	72%
O=C1N/C(=N\c2nccs2)S/C1=C\c1ccc(F)cc1	35%

Test system: Mus musculus
Assay: Acute toxicity in AKR mouse up to 0.5 mmol/kg, ip
Type: organism-based
Details: in vivo

SMILES	Activity
O=C1N/C(=N\c2nccs2)S/C1=C\c1cccc(F)c1	Non-toxic
O=C1N/C(=N\c2nccs2)S/C1=C\c1ccc(F)cc1	Non-toxic

Molecular target: T1, Prostaglandin G/H synthase 1 (Ovis aries) (UniProt P05979)
T1 sequence (whole entry): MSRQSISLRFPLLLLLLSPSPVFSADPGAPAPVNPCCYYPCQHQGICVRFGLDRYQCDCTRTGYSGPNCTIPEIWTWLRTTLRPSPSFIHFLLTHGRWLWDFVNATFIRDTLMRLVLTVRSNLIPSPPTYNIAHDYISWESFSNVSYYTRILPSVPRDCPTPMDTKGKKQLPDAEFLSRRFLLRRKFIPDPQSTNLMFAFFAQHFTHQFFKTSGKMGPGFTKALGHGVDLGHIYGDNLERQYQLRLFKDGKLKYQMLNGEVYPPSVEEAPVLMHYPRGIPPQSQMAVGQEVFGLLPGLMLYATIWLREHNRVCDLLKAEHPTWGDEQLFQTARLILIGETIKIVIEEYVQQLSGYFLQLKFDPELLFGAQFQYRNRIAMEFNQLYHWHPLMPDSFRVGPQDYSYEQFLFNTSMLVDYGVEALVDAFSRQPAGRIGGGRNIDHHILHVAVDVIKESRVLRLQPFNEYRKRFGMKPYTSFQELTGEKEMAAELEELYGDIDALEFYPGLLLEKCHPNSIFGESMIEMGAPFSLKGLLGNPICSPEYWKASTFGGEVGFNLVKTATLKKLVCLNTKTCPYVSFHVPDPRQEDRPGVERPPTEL
Assay: Inhibition of ovine COX1 assessed as inhibition of PGF2a production by enzyme immunoassay
Design: concentration or dose not given beside the values
Details: concentration not given here
How it was run: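 Ovine COX-1 from a commercial screening kit, tested with 0.1 µM arachidonic acid, which is below the saturating level. COX-derived PGH2 is reduced by SnCl2 to PGF2a, quantified by enzyme immunoassay with a broad prostaglandin antibody. At least triplicate.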

SMILES	inhibition
O=C1N/C(=N\c2nccs2)S/C1=C\c1cccc(F)c1	42%
O=C1N/C(=N\c2nccs2)S/C1=C\c1ccc(F)cc1	44%

Test system: Aspergillus niger
Assay: Antifungal activity against Aspergillus niger ATCC 6275 after 72 hrs by serial dilution technique
Type: functional
Details: ATCC 6275, 72 h
How it was run: as §2

SMILES	MIC
O=C1N/C(=N\c2nccs2)S/C1=C\c1cccc(F)c1	32.7 µM (≈ 9.99 µg/mL)
O=C1N/C(=N\c2nccs2)S/C1=C\c1ccc(F)cc1	32.7 µM (≈ 9.99 µg/mL)

Test system: Escherichia coli
Assay: Bactericidal activity against Escherichia coli ATCC 35210 after 72 hrs by serial subcultivation method
Type: functional
Details: ATCC 35210, 72 h

SMILES	MBC
O=C1N/C(=N\c2nccs2)S/C1=C\c1cccc(F)c1	65.4 µM (≈ 20 µg/mL)
O=C1N/C(=N\c2nccs2)S/C1=C\c1ccc(F)cc1	65.4 µM (≈ 20 µg/mL)

Test system: Aspergillus flavus
Assay: Antifungal activity against Aspergillus flavus ATCC 9643 after 72 hrs by serial dilution technique
Type: functional
Details: ATCC 9643, 72 h
How it was run: as §2

SMILES	MIC
O=C1N/C(=N\c2nccs2)S/C1=C\c1cccc(F)c1	32.7 µM (≈ 9.99 µg/mL)
O=C1N/C(=N\c2nccs2)S/C1=C\c1ccc(F)cc1	65.4 µM (≈ 20 µg/mL)

Test system: Mus musculus
Assay: Antiinflammatory activity in AKR mouse assessed as inhibition of carrageenan-induced paw edema at 0.01 mmol/kg, ip measured after 3.5 hrs of carrageenan-challenge
Type: functional
Details: not given
How it was run: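 AKR mice of both sexes (pregnant females excluded), 6-10 per group, fasted during the experiment. Edema induced by intradermal 0.05 mL of 2% carrageenin into the right hind paw. Compound given at 0.01 mmol/kg ip, suspended in water with Tween-80, at the same time as carrageenin.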

SMILES	inhibition in vivo at 10 µmol/kg
O=C1N/C(=N\c2nccs2)S/C1=C\c1cccc(F)c1	56.6%
O=C1N/C(=N\c2nccs2)S/C1=C\c1ccc(F)cc1	65.6%

Test system: Listeria monocytogenes
Assay: Bactericidal activity against Listeria monocytogenes NCTC 7973 after 72 hrs by serial subcultivation method
Type: functional
Details: NCTC 7973, 72 h

SMILES	MBC
O=C1N/C(=N\c2nccs2)S/C1=C\c1cccc(F)c1	98.2 µM (≈ 30 µg/mL)
O=C1N/C(=N\c2nccs2)S/C1=C\c1ccc(F)cc1	98.2 µM (≈ 30 µg/mL)

Test system: Aspergillus niger
Assay: Fungicidal activity against Aspergillus niger ATCC 6275 after 72 hrs by serial subcultivation method
Type: functional
Details: ATCC 6275, 72 h

SMILES	MFC
O=C1N/C(=N\c2nccs2)S/C1=C\c1cccc(F)c1	65.4 µM (≈ 20 µg/mL)
O=C1N/C(=N\c2nccs2)S/C1=C\c1ccc(F)cc1	65.4 µM (≈ 20 µg/mL)

Test system: Pseudomonas aeruginosa
Assay: Bactericidal activity against Pseudomonas aeruginosa ATCC 27853 after 72 hrs by serial subcultivation method
Type: functional
Details: ATCC 27853, 72 h

SMILES	MBC
O=C1N/C(=N\c2nccs2)S/C1=C\c1cccc(F)c1	32.7 µM (≈ 9.99 µg/mL)
O=C1N/C(=N\c2nccs2)S/C1=C\c1ccc(F)cc1	65.4 µM (≈ 20 µg/mL)

Test system: Staphylococcus aureus
Assay: Antibacterial activity against Staphylococcus aureus ATCC 6538 after 24 hr by microdilution test
Type: functional
Details: ATCC 6538, 24 h
How it was run: as §1

SMILES	MIC
O=C1N/C(=N\c2nccs2)S/C1=C\c1cccc(F)c1	32.7 µM (≈ 9.99 µg/mL)
O=C1N/C(=N\c2nccs2)S/C1=C\c1ccc(F)cc1	32.7 µM (≈ 9.99 µg/mL)

Test system: Micrococcus flavus
Assay: Bactericidal activity against Micrococcus flavus ATCC 10240 after 72 hrs by serial subcultivation method
Type: functional
Details: ATCC 10240, 72 h

SMILES	MBC
O=C1N/C(=N\c2nccs2)S/C1=C\c1cccc(F)c1	81.9 µM (≈ 25 µg/mL)
O=C1N/C(=N\c2nccs2)S/C1=C\c1ccc(F)cc1	81.9 µM (≈ 25 µg/mL)

Test system: Aspergillus fumigatus
Assay: Antifungal activity against Aspergillus fumigatus after 72 hrs by serial dilution technique
Type: functional
Details: not given
How it was run: as §2

SMILES	MIC
O=C1N/C(=N\c2nccs2)S/C1=C\c1cccc(F)c1	32.7 µM (≈ 9.99 µg/mL)
O=C1N/C(=N\c2nccs2)S/C1=C\c1ccc(F)cc1	49.1 µM (≈ 15 µg/mL)

Test system: Aspergillus flavus
Assay: Fungicidal activity against Aspergillus flavus ATCC 9643 after 72 hrs by serial subcultivation method
Type: functional
Details: ATCC 9643, 72 h

SMILES	MFC
O=C1N/C(=N\c2nccs2)S/C1=C\c1cccc(F)c1	65.4 µM (≈ 20 µg/mL)
O=C1N/C(=N\c2nccs2)S/C1=C\c1ccc(F)cc1	81.9 µM (≈ 25 µg/mL)

Test system: Trichoderma viride
Assay: Fungicidal activity against Trichoderma viride IAM 5061 after 72 hrs by serial subcultivation method
Type: functional
Details: IAM 5061, 72 h

SMILES	MFC
O=C1N/C(=N\c2nccs2)S/C1=C\c1cccc(F)c1	65.4 µM (≈ 20 µg/mL)
O=C1N/C(=N\c2nccs2)S/C1=C\c1ccc(F)cc1	65.4 µM (≈ 20 µg/mL)

Test system: Bacillus cereus
Assay: Antibacterial activity against Bacillus cereus clinical isolate after 24 hr by microdilution test
Type: functional
Details: not given
How it was run: as §1

SMILES	MIC
O=C1N/C(=N\c2nccs2)S/C1=C\c1cccc(F)c1	24.6 µM (≈ 7.51 µg/mL)
O=C1N/C(=N\c2nccs2)S/C1=C\c1ccc(F)cc1	24.6 µM (≈ 7.51 µg/mL)

Test system: Pseudomonas aeruginosa
Assay: Antibacterial activity against Pseudomonas aeruginosa ATCC 27853 after 24 hr by microdilution test
Type: functional
Details: ATCC 27853, 24 h
How it was run: as §1

SMILES	MIC
O=C1N/C(=N\c2nccs2)S/C1=C\c1cccc(F)c1	24.6 µM (≈ 7.51 µg/mL)
O=C1N/C(=N\c2nccs2)S/C1=C\c1ccc(F)cc1	32.7 µM (≈ 9.99 µg/mL)

Test system: Trichoderma viride
Assay: Antifungal activity against Trichoderma viride IAM 5061 after 72 hrs by serial dilution technique
Type: functional
Details: IAM 5061, 72 h
How it was run: as §2

SMILES	MIC
O=C1N/C(=N\c2nccs2)S/C1=C\c1cccc(F)c1	32.7 µM (≈ 9.99 µg/mL)
O=C1N/C(=N\c2nccs2)S/C1=C\c1ccc(F)cc1	32.7 µM (≈ 9.99 µg/mL)

Test system: Escherichia coli
Assay: Antibacterial activity against Escherichia coli ATCC 35210 after 24 hr by microdilution test
Type: functional
Details: ATCC 35210, 24 h
How it was run: as §1

SMILES	MIC
O=C1N/C(=N\c2nccs2)S/C1=C\c1cccc(F)c1	32.7 µM (≈ 9.99 µg/mL)
O=C1N/C(=N\c2nccs2)S/C1=C\c1ccc(F)cc1	32.7 µM (≈ 9.99 µg/mL)

Test system: Aspergillus fumigatus
Assay: Fungicidal activity against Aspergillus fumigatus after 72 hrs by serial subcultivation method
Type: functional
Details: not given

SMILES	MFC
O=C1N/C(=N\c2nccs2)S/C1=C\c1cccc(F)c1	49.1 µM (≈ 15 µg/mL)
O=C1N/C(=N\c2nccs2)S/C1=C\c1ccc(F)cc1	65.4 µM (≈ 20 µg/mL)

Test system: Talaromyces funiculosus
Assay: Fungicidal activity against Penicillium funiculosum ATCC 36839 after 72 hrs by serial subcultivation method
Type: functional
Details: ATCC 36839, 72 h

SMILES	MFC
O=C1N/C(=N\c2nccs2)S/C1=C\c1cccc(F)c1	65.4 µM (≈ 20 µg/mL)
O=C1N/C(=N\c2nccs2)S/C1=C\c1ccc(F)cc1	65.4 µM (≈ 20 µg/mL)

Test system: Penicillium ochrochloron
Assay: Fungicidal activity against Penicillium ochrochloron ATCC 9112 after 72 hrs by serial subcultivation method
Type: functional
Details: ATCC 9112, 72 h

SMILES	MFC
O=C1N/C(=N\c2nccs2)S/C1=C\c1cccc(F)c1	65.4 µM (≈ 20 µg/mL)
O=C1N/C(=N\c2nccs2)S/C1=C\c1ccc(F)cc1	65.4 µM (≈ 20 µg/mL)

Test system: Listeria monocytogenes
Assay: Antibacterial activity against Listeria monocytogenes NCTC 7973 after 24 hr by microdilution test
Type: functional
Details: NCTC 7973, 24 h
How it was run: as §1

SMILES	MIC
O=C1N/C(=N\c2nccs2)S/C1=C\c1cccc(F)c1	81.9 µM (≈ 25 µg/mL)
O=C1N/C(=N\c2nccs2)S/C1=C\c1ccc(F)cc1	81.9 µM (≈ 25 µg/mL)

Test system: Staphylococcus aureus
Assay: Bactericidal activity against Staphylococcus aureus ATCC 6538 after 72 hrs by serial subcultivation method
Type: functional
Details: ATCC 6538, 72 h

SMILES	MBC
O=C1N/C(=N\c2nccs2)S/C1=C\c1cccc(F)c1	65.4 µM (≈ 20 µg/mL)
O=C1N/C(=N\c2nccs2)S/C1=C\c1ccc(F)cc1	65.4 µM (≈ 20 µg/mL)

Test system: Bacillus cereus
Assay: Bactericidal activity against Bacillus cereus clinical isolate after 72 hrs by serial subcultivation method
Type: functional
Details: not given

SMILES	MBC
O=C1N/C(=N\c2nccs2)S/C1=C\c1cccc(F)c1	32.7 µM (≈ 9.99 µg/mL)
O=C1N/C(=N\c2nccs2)S/C1=C\c1ccc(F)cc1	32.7 µM (≈ 9.99 µg/mL)

Test system: Penicillium ochrochloron
Assay: Antifungal activity against Penicillium ochrochloron ATCC 9112 after 72 hrs by serial dilution technique
Type: functional
Details: ATCC 9112, 72 h
How it was run: as §2

SMILES	MIC
O=C1N/C(=N\c2nccs2)S/C1=C\c1cccc(F)c1	32.7 µM (≈ 9.99 µg/mL)
O=C1N/C(=N\c2nccs2)S/C1=C\c1ccc(F)cc1	32.7 µM (≈ 9.99 µg/mL)
